Test results: ChEMBL document CHEMBL4190405, “Scaffold-Hopping Approach To Discover Potent, Selective, and Efficacious Inhibitors of NF-κB Inducing Kinase” (J Med Chem, 2018)
≈ marks a conversion by molar mass, not a printed value.

Experiments:
[1] = Lipophilicity, log D of the compound at pH 7.4 by LC-MS based shake flask method; format: physicochemical; details: buffer
Outline: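 LogD at pH 7.4 measured by a high-throughput microscale shake-flask method with LC-MS/MS quantitation.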

[2] = Kinetic solubility of the compound; format: physicochemical; details: read-out: Kinetic_solubility
[3] = Apparent permeability from apical to basolateral side in MDCK cells; format: ADME, cell-based, Canis lupus familiaris; details: dog
[4] = Apparent permeability from basolateral to apical side in MDCK cells; format: ADME, cell-based, Canis lupus familiaris; details: dog
[5] = Volume of distribution in Sprague-Dawley rat; format: ADME, organism-based; details: in vivo
[6] = Oral bioavailability in Sprague-Dawley rat at 5 mg/kg via gavage administered as single dose; format: ADME, organism-based; details: in vivo
[7] = Volume of distribution in CD-1 mouse; format: ADME, organism-based; details: in vivo
[8] = Oral bioavailability in CD-1 mouse at 5 mg/kg via gavage administered as single dose; format: ADME, organism-based; details: in vivo
[9] = Volume of distribution in Beagle dog; format: ADME, organism-based, Canis lupus familiaris; details: in vivo
[10] = Oral bioavailability in Beagle dog at 5 mg/kg via gavage administered as single dose; format: ADME, organism-based, Canis lupus familiaris; details: in vivo
[11] = Volume of distribution in cynomolgus monkey; format: ADME, organism-based, Macaca fascicularis; details: in vivo
[12] = Oral bioavailability in cynomolgus monkey at 5 mg/kg via gavage administered as single dose; format: ADME, organism-based, Macaca fascicularis; details: in vivo

| logD [1] | SMILES | also measured |
| --- | --- | --- |
| 2 | CN1CC[C@@](O)(C#Cc2ccnc(-n3nc(C(N)=O)cc3N)c2)C1=O |  |
| 1.3 | CN1CC[C@@](O)(C#Cc2cccc(-c3nc(C(N)=O)c4ccccn34)c2)C1=O |  |
| 2.4 | CN1CC[C@@](O)(C#Cc2cccc(-n3cc(C(N)=O)c4cccnc43)c2)C1=O |  |
| 1.9 | CN1CC[C@@](O)(C#Cc2ccnc(-n3nc(C(N)=O)c4ccccc43)c2)C1=O |  |
| 1.6 | CN1CC[C@@](O)(C#Cc2cccc(-c3cccc(C(N)=O)n3)c2)C1=O |  |
| 2.1 | CN1CC[C@@](O)(C#Cc2cccc(-n3nc(C(N)=O)c4ccccc43)c2)C1=O |  |
| 1.6 | CN1CC[C@@](O)(C#Cc2cccc(-c3cccc(C(N)=O)c3)c2)C1=O |  |

Second part, the compound before the results:

| SMILES | logD [1] | also measured |
| --- | --- | --- |
| CN1CC[C@@](O)(C#Cc2ccnc(-n3ccc(C(N)=O)n3)c2)C1=O | 0.61 |  |
| COc1cnc2c(c1)c(C(N)=O)nn2-c1cccc(C#C[C@]2(O)CCN(C)C2=O)c1 | 1.9 |  |
| COc1ccc2c(-c3cccc(C#C[C@]4(O)CCN(C)C4=O)c3)nc(C(N)=O)n2c1 | 2.4 |  |
| CN1CC[C@@](O)(C#Cc2cccc(-n3nc(C(N)=O)c4cc(F)ccc43)c2)C1=O | 2.6 |  |
| CN1CC[C@@](O)(C#Cc2cccc(-n3nc(C(N)=O)c4cccnc43)c2)C1=O | 1.6 |  |
| CCOc1ccn2c(-c3cccc(C#C[C@]4(O)CCN(C)C4=O)c3)nc(C(N)=O)c2c1 | 1.9 |  |
| CN1CC[C@@](O)(C#Cc2cccc(-c3ccnc(C(N)=O)n3)c2)C1=O | 1.6 |  |
| COc1cc(C(N)=O)nc(-c2cccc(C#C[C@]3(O)CCN(C)C3=O)c2)c1 | 1.9 | solubility kinetic [2]: 139 µM (≈ 50.8 µg/mL); Papp A→B [3]: 7.3 ×10⁻⁶ cm/s; Papp B→A [4]: 10.2 ×10⁻⁶ cm/s; Vd [5]: 1.35 L/kg; bioavailability [6]: 97%; Vd [7]: 1.58 L/kg; bioavailability [8]: 54%; Vd [9]: 0.778 L/kg; bioavailability [10]: 56%; Vd [11]: 1.39 L/kg; bioavailability [12]: > 100% |
| COc1cc(C(N)=O)nc(-c2cccc(C#C[C@]3(O)CCN(C)C3=O)c2)n1 | 1.8 |  |
| CN1CC[C@@](O)(C#Cc2cccc(-c3cc4ccccc4c(C(N)=O)n3)c2)C1=O | 2.5 |  |
| CN1CC[C@@](O)(C#Cc2ccnc(-n3nc(C(N)=O)cc3C3CC3)c2)C1=O | 2 |  |
| CN1CC[C@@](O)(C#Cc2ccnc(-n3nc(C(N)=O)c4c3CCCC4)c2)C1=O | 1.9 |  |
| CN1CC[C@@](O)(C#Cc2cccc(-c3ccc(N)c(C(N)=O)n3)c2)C1=O | 1.7 |  |
| CN1CC[C@@](O)(C#Cc2cccc(-c3nc(C(N)=O)n4ccccc34)c2)C1=O | 2.2 |  |
| CN1CC[C@@](O)(C#Cc2cccc(-c3cncc(C(N)=O)n3)c2)C1=O | 1 |  |
